Measured values from different studies.
Protocols differ between the studies behind these lines.

| SMILES | target or system | assay | system | setting | endpoint | value |
| --- | --- | --- | --- | --- | --- | --- |
| Oc1c(Br)cc(Br)cc1-c1[nH]c(Br)c(Br)c1Br | Streptococcus pneumoniae | microbial growth | ATCC49619 |  | MIC | 0.04 µM |
| C[C@@H]1CN2c3c(cc4c(N5C(=O)OC[C@@H]5C)noc4c3F)CC3(C(=O)NC(=O)NC3=O)[C@H]2[C@H](C)O1 | Klebsiella pneumoniae | microbial growth, broth dilution | ATCC10031 |  | MIC | 0.25 µg/mL |
| Cc1c2ccncc2c(C)c2c1[nH]c1ccccc12 | Caco-2 | cell growth or viability, SRB |  | 72 h | GI50 | 4.91 µM |
| COc1ccc(Nc2nn3c(-c4ccccc4)ccnc3c2C(=O)Nc2ccccc2)cc1 | Caco-2 | cell growth or viability, MTT |  | 25 µg/mL, 48 h, serum-free | viability | 56.6% |
| COc1ccc(-c2c(-c3ccc(C#N)c(F)c3)nc(N3CCC(N)CC3)n(C)c2=O)cc1F | TC-32 | cell growth or viability, resazurin |  |  | IC50 | 36 µM |
| O=c1ccc2nc3ccc(O)cc3oc-2c1 | Klebsiella pneumoniae | microbial growth |  | 24 h | MIC | > 32 µg/mL |
| Oc1c(Cl)cc(Cl)cc1-c1[nH]c(Cl)c(Cl)c1Cl | Streptococcus pneumoniae | microbial growth | ATCC49619 |  | MIC | 0.13 µM |
| O=c1ccc2nc3ccc(OCc4ccc([N+](=O)[O-])o4)cc3oc-2c1 | Klebsiella pneumoniae | microbial growth |  | 24 h | MIC | > 32 µg/mL |
| N.N.[Cl][Pt][Cl] | A2780 | cell growth or viability, MTT |  |  | IC50 | 0.31 µM |
